# RAM inhibit: inhibitors of the yeast RAM network, primary screen, dse1pr::URA3 reporter, 5-FOA selection. S. cerevisiae dse1pr::URA3 reporter, 5-FOA growth OD615, 2 d; analog-sensitive cbk1-as2 kinase mutant strain. inhibition, % at 50 µM. 190,000 tested, 1.8% active;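 active = inhibition above a set limit, 3 SD over mean compound inhibition, cut at about 8.4% in these data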;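 note: inhibition rescues growth on 5-FOA so higher OD means more RAM inhibition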
# DAT uptake mod: changed hDAT dopamine uptake under cocaine IC80, either direction, primary screen, cocaine antagonist project, cell-based, LLC-PK1 hDAT, [14C]-dopamine uptake, MLSMR | 110,000 tested, 1.3% active | LLC-PK1 hDAT cells, [14C]-dopamine uptake with cocaine IC80; actives deviate in either direction | B-score at 10 µM | Sodium-dependent dopamine transporter (Homo sapiens), Q01959;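 active = Z score or B-score, a plate-position-corrected score, falls beyond the plate's 99.7% confidence bounds, in either direction; inactive = both scores lie inside the 99.7% bounds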
# Target sequence (Q01959 whole entry, looked up): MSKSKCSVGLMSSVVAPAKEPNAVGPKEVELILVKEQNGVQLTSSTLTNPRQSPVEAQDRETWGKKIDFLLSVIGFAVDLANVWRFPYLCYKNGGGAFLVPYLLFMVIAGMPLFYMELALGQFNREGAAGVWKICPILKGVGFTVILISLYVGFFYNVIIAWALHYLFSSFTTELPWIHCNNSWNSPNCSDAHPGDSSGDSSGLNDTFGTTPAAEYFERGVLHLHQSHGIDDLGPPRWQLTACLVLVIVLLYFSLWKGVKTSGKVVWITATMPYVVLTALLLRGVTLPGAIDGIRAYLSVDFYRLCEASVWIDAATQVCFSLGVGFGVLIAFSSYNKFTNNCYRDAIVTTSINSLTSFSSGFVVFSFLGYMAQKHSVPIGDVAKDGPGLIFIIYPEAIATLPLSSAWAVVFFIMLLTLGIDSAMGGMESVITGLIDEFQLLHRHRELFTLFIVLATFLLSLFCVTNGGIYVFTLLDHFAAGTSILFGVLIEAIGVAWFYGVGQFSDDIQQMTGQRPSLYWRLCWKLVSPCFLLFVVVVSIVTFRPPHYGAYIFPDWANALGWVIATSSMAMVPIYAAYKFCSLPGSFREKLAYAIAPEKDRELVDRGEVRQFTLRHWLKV
# WT yeast gro inh: growth inhibition of WT strain, primary screen, mitochondrial fusion inhibitor project, WT and mutant strains, chemical genetic; mitochondrial fusion phenotypic screen; inhibition, % at 10 µM; 190,000 tested, 2.1% active; AID 1362, 2008; in the data active = inhibition above about 58%; tested in S. cerevisiae
# Yeast lifespan up: compounds extending yeast replicative lifespan, primary screen, S. cerevisiae, OD615; 130,000 tested, 0.68% active; inhibition of the nicotinamide effect, % at 10 µM; AID 775, 2007; S. cerevisiae growth with nicotinamide; deaD strain in restrictive glucose medium;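 active = inhibition above a set limit, placed 3 SD over the median of all compounds, cut at about 26% in these data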
#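 Test system: DeaD-strain S. cerevisiae / Buffer or medium: restrictive glucose medium / Also added: nicotinamide 1.5 mM / Doses: one concentration, 10 µM, DMSO 0.25% / Schedule: 48 h at 30 °C / Signal: OD615 measurement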
# Measles CPE: compounds protecting cells from measles virus cytopathic effect, primary screen, measles RdRp inhibitor project, single point, MLSMR library, absorbance | Measles virus-infected cells, CPE protection | protection (pct of control), % at 4 µM | 140,000 tested, 1.5% active; in the data active = protection mostly above about 24%, no sharp cut-off; inactive = mostly below about 26%
# Yeast growth inh: growth inhibitors of yeast BB579 in restrictive medium, primary screen, yeast lifespan-shortening project, S. cerevisiae; OD615, 48 h; inhibition, % at 10 µM; 140,000 tested, 0.51% active; AID 804, 2007;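 active = inhibition above a set limit, 3 SD over the mean compound inhibition, cut at about 44% in these data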
#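 System: Saccharomyces cerevisiae DeaD strain BB579, replicative lifespan model yeast. Buffer or medium: restrictive glucose-based CSMM-D medium. Doses: one dose, 10 µM compound with 0.25% DMSO. Timing: 4 h preincubation and 48 h exposure at 30 °C. Detection: turbidity as optical density at 615 nm. Benchmarks: amphotericin B 10 µg/mL, positive.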
# RAM 5-FOA: 5-FOA growth of efflux-deficient control yeast, dose response, counter-screen for RAM network inhibitor project, S. cerevisiae, OD615 | S. cerevisiae efflux-deficient reporter strain, 5-FOA growth OD615, 2 days | 1,200 tested, under 10 active | shares compounds with RAM inhibit | max inhibition, %; call rule not given here
# A number is an active result; – = inactive; · = not tested or not shown. Sampled rows, rich in hits. Any-hit rate of the full collection: about 6.1%.
SMILES,RAM inhibit,DAT uptake mod,WT yeast gro inh,Yeast lifespan up,Measles CPE,Yeast growth inh,RAM 5-FOA
CC(C)CNC(=O)c1ccccc1NC(=O)c1ccc(CSc2ccccc2)cc1,18,·,–,–,–,–,–
O=C(CNC(=S)N(CCCN1CCOCC1)Cc1cccs1)NC1CCCC1,–,·,–,·,·,·,·
CC(C)C[C@H](NC(=O)c1[nH]cnc1C(=O)N[C@H](C)c1ccccc1)C(=O)OCc1ccccc1,12,–,–,·,·,·,–
CSc1ncccc1C(=O)OCc1cccc([N+](=O)[O-])c1,–,·,–,·,·,·,·
O=C1C=C(NCc2ccco2)CCC1,–,–,–,–,–,–,·
Cc1ccccc1NC(=O)CCSc1nnnn1-c1ccccc1,–,–,–,·,–,–,·
COc1ccc(CN(CCC(c2ccccc2)c2ccco2)C(=O)c2ccco2)cc1 (stereo not given),13,·,–,–,–,–,–
Cc1cccc(C(=O)NNC(=O)c2ccccc2)c1,–,·,–,–,–,–,·
Cc1ccc(NC(=O)Cc2ccc(Cl)c(Cl)c2)cc1S(=O)(=O)N(C)C,12,·,–,–,–,–,–
CCS(=O)(=O)N1CCCC(C(=O)NCCCN2CCCC2=O)C1 (stereo not given),–,–,–,–,–,–,·
O=C(Nc1cc(Sc2ccccn2)cc([N+](=O)[O-])c1)c1ccc(Cl)cc1,–,–,–,–,–,–,·
CC1=CC(C)(C)N(C(=O)CNC2CCCC2)c2cc(C)ccc21,–,·,–,·,·,·,·
Cn1c(=O)c2c(O)c(Cc3ccccc3)c(=O)[nH]c2n(C)c1=O,–,·,–,–,–,–,·
COC(=O)c1sccc1-c1ccc(/C=N/OCc2c(Cl)cccc2Cl)o1,18,–,–,–,–,–,–
Cc1ccccc1-n1c(C)cc(/C=N/Nc2ccc([N+](=O)[O-])cn2)c1C,–,–,–,–,–,–,·
CCOC(=O)c1ccc(NC(=O)N(CC)CC)cc1,–,–,–,–,–,–,·
O=C(CCCSc1ccccc1)Nc1nc(-c2ccco2)c(-c2ccco2)s1,13,·,–,–,–,–,–
CCCCOc1ccc(C)cc1CN(CCO)CCO,–,–,–,–,–,–,·
CC1=CC(C)C2C(=O)N(CCCN(C)C)C(=O)C2C1 (stereo not given),–,–,–,–,–,–,·
CCOc1ccc2nc(NC(=O)COC)sc2c1,–,–,–,–,–,–,·
Cc1ccc(OCCN2C(=O)NC3(CCc4ccccc4C3)C2=O)cc1 (stereo not given),–,·,–,–,–,–,·
O=C(Cc1ccc(F)cc1)Nc1ccc(S(=O)(=O)N2CCCCC2)cc1,–,·,–,·,·,·,·
CSc1ncccc1C(=O)OCC(=O)Nc1cc(C(F)(F)F)ccc1N1CCOCC1,–,–,–,–,·,–,·
CC(=O)c1cccc(N/C=C\c2nnnn2-c2ccc(F)cc2)c1,–,·,–,–,–,–,·
Oc1ccc2cc(Br)ccc2c1CN1CCCC1,–,·,–,·,·,·,·
SMILES,RAM inhibit,DAT uptake mod,WT yeast gro inh,Yeast lifespan up,Measles CPE,Yeast growth inh,RAM 5-FOA
C/C(N)=C(/C#N)C(=O)CSc1nc2ccccc2c(=O)n1CCCO,–,·,–,–,–,–,·
Cc1csc(SCC(=O)N(C)CC(=O)Nc2ccc(F)cc2)n1,–,·,–,·,·,·,·
COC(=O)c1cc2c(ccn2-c2ccc(F)cc2)n1Cc1ccc(OC)cc1,15,·,–,–,–,–,–
COc1ccnc(N2CCN(c3ccc(Cl)cc3)CC2)c1C#N,14,–,–,–,–,–,–
COC(=O)c1cc2nc(-c3ccccc3)cc(C)n2n1,–,–,–,–,–,–,·
C=CCSc1nnc(NC(=O)c2cccc(S(=O)(=O)N3CCOCC3)c2)s1,–,–,–,–,–,–,·
CCCCCCNC(=O)CC(c1ccccc1)c1cc(Br)ccc1O (stereo not given),11,–,–,·,–,–,–
CC(=O)NCCn1c(SCc2cccc([N+](=O)[O-])c2)nc2ccccc2c1=O,11.6,·,–,·,·,·,–
CC(=O)c1c(N)c(C#N)c(C)n1-c1ccc(Br)cc1,–,–,–,–,–,–,·
CCN(CC)C(=O)CSc1nc2cc3c(cc2c(=O)n1CCCCCC(=O)NCc1ccc(OC)cc1)OCO3,14,·,–,·,·,·,–
CCCCC1(Cc2cccc([N+](=O)[O-])c2)C(=O)N(c2ccccc2)N(c2ccccc2)C1=O,13,–,–,–,–,–,–
COc1cccc(C(=O)CSc2nnc(-c3cc(OC)c(OC)c(OC)c3)o2)c1,13,–,–,–,–,–,–
COc1cc(CC(NC(C)=O)C(=O)NC2CCN(c3c(Cc4ccccc4)c(C)nc4ncnn34)CC2)cc(OC)c1 (stereo not given),14,·,–,–,–,–,–
CN(Cc1cc(-c2ccccc2)on1)C(=O)c1cc(COc2c(F)cccc2F)on1,21,·,–,·,·,·,–
Cc1cc(C)cc(NC(=S)NCCSc2ccc(Cl)cc2)c1,12.6,·,80.5,–,–,–,–
O=C(CSc1ccc(Cl)cc1)N1CCN(c2ccc([N+](=O)[O-])cc2Cl)CC1,14.2,–,–,–,–,–,–
CCOc1cc(C(c2c(C)[nH][nH]c2=O)c2c(C)[nH][nH]c2=O)ccc1OCc1ccc([N+](=O)[O-])cc1,–,–,–,–,–,–,·
O=[N+]([O-])c1ccc(N/N=C/c2sc(N3CCOCC3)nc2-c2ccccc2)c(S(=O)(=O)Nc2ccc(Cl)cc2)c1,12,·,–,·,·,·,–
CCOc1ccc(CNC(=O)CCc2cn(Cc3ccccc3)c3ccccc23)cc1,13,·,–,–,–,–,–
CSc1ccccc1-c1nnc(-c2ccc(C)cc2)o1,14,–,–,–,–,–,–
COc1cc(Cl)c(C)cc1NC(=O)CCCn1c(=O)oc2ccccc21,–,·,–,–,–,–,·
CCCCCCCCNC(=O)CC(NS(=O)(=O)c1ccc(NC(C)=O)cc1)C(C)C (stereo not given),13,·,–,–,–,–,–
CCOCCCNC(=S)N1CCCN(c2nc3cc(C)c(C)cc3cc2C#N)CC1,17,·,–,·,·,·,–
CC(=O)Nc1ccc(N2C(=O)CSC2c2ccccc2[N+](=O)[O-])cc1 (stereo not given),–,·,–,·,·,·,·
COc1cc(C(c2sc3nc(C)nn3c2O)N2CCN(c3ccccc3)CC2)cc(OC)c1OC (stereo not given),16,–,–,–,–,–,–

# High-throughput results from PubChem BioAssay.
